Experiments:
[1] = Cytotoxicity in mammalian cells; type: cell-based, BALB/c mice; details: BALB/c, mouse, bone marrow-derived macrophages (BMDM)
Outline: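 Bone-marrow cells from BALB/c mice were differentiated for 7 days at 37 °C, 5% CO2. The medium was DMEM with 10% FBSi, 1% NEAA and 10% L929-conditioned medium. The resulting macrophages were exposed to test compound at up to 40 μM for 24 h. Viability was measured by resazurin assay. CC50 was calculated from percent viability relative to untreated control.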

[2] = tested on: L. infantum promastigotes; assay: Activity against promastigotes; type: cell-based; details: Leishmania infantum, 24 h, read-out: IC50 L. infantum (P)
Outline: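 L. infantum MHOM/MA/67/ITMAP263 promastigotes were grown at 25 °C for at most 10 passages in RPMI with 10% FBSi and 5 mM HEPES, pH 7.4. Late-exponential cells were seeded at 3×10^6 cells/mL and exposed for 24 h to test compound (DMSO stock diluted in RPMI), in triplicate. Controls were 0.5% DMSO and amphotericin B. Resazurin fluorescence gave viability and IC50 was fitted.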

[3] = tested on: L. infantum axenic amastigotes; assay: Activity against axenic amastigotes; type: cell-based; details: Leishmania infantum, 24 h, read-out: IC50 L. infantum (AA)
Outline: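 L. infantum axenic amastigotes came from parasites recently recovered from infected mouse spleen. They were kept at 37 °C, 5% CO2 in MAA with 20% iFBS, 2 mM Glutamax and 0.023 mM hemin. Cells were seeded at 1.5×10^5 per well in MAA20. Test compound was dissolved in DMSO and diluted in medium for 24 h, in triplicate. Controls were 0.5% DMSO and amphotericin B. Viability was read by resazurin fluorescence and IC50 fitted.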

[4] = tested on: L. major promastigotes; assay: Activity against promastigotes; type: cell-based; details: Leishmania major, 24 h, read-out: IC50 L. major (P)
Outline: (§1)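 Promastigotes of L. major MHOM/SA/85/JISH118 or L. amazonensis MHOM/BR/LTB0016 were kept at 25 °C for at most 10 passages in Schneider's with 10% FBSi, 2% human urine and 5 mM HEPES. Late-exponential cells were seeded at 3×10^6 cells/mL. They were treated 24 h with test compound (DMSO stock diluted in Schneider's), in triplicate. Controls were 0.5% DMSO and amphotericin B. Resazurin read-out; IC50 fitted.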

[5] = tested on: L. amazonensis promastigotes; assay: Activity against promastigotes; type: cell-based; details: Leishmania amazonensis, 24 h, read-out: IC50 L. amazonensis (P)
Outline: as §1

[6] = tested on: L. infantum intracellular amastigotes; assay: IC50 against Leishmania intracellular amastigotes in infected macrophages; type: cell-based, Leishmania infantum; details: CC50 BMDM versus IC50 intracellular amastigotes
Outline: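 Ratio of BMDM CC50 (resazurin, 24 h) to intracellular IC50. For IC50, BALB/c BMDM were infected 3 h with stationary-phase L. infantum promastigotes (10:1), then washed. After 24 h, test compound in DMEM was added for 24 h, with 0.5% DMSO and amphotericin B controls. Cells were fixed, DAPI/CellMask stained and imaged automatically. IC50 was derived from percent infected macrophages.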

| Structure (SMILES) | IC50 [2] [µM] | IC50 [3] [µM] | IC50 [4] [µM] | IC50 [5] [µM] | CC50 at 24 h [1] [µM] | selectivity index [6] |
| --- | --- | --- | --- | --- | --- | --- |
| C[C@@H]1[C@H](O)[C@@H](C)/C=C/C=C/C=C/C=C/C=C/C=C/C=C/[C@H](O[C@@H]2O[C@H](C)[C@@H](O)[C@H](N)[C@@H]2O)C[C@@H]2O[C@](O)(C[C@@H](O)C[C@@H](O)[C@H](O)CC[C@@H](O)C[C@@H](O)CC(=O)O[C@H]1C)C[C@H](O)[C@H]2C(=O)O [Amphotericin B, reference compound] | 0.18 ± 0.09 | 0.4 ± 0.3 | 0.17 ± 0.08 | 0.2 ± 0.06 | 4.37 ± 0.97 | – |
| C/C=C(\CO)C(=O)OCc1ccc2c(c1)C(=O)CC(C)(C)O2 [Compound 12a, (2,2-dimethyl-4-oxochroman-6-yl)methyl (E)-2-(hydroxymethyl)but-2-enoate] | > 20 | – | > 20 | > 20 | – | – |
| C/C=C(\CO)C(=O)NCc1ccc2c(c1)C(=O)CC(C)(C)O2 [Compound 13a, (E)-N-((2,2-dimethyl-4-oxochroman-6-yl)methyl)-2-(hydroxymethyl)but-2-enamide] | > 20 | – | > 20 | > 20 | – | – |
| CCCCCCCCNCc1ccc2c(c1)C(=O)CC(C)(C)O2 [Compound 13c, 2,2-dimethyl-6-((octylamino)methyl)chroman-4-one] | – | 25.3 ± 2.1 | – | – | 40.2 ± 5.7 | 1.6 |
| Cc1ccc(Cc2ccc3c(c2)C(=O)CC(C)(C)O3)cc1 [Compound 21, 2,2-dimethyl-6-(4-methylbenzyl)chroman-4-one] | > 20 | – | > 20 | > 20 | – | – |

Further lines, with some results ahead:

| IC50 [2] [µM] | IC50 [3] [µM] | IC50 [4] [µM] | IC50 [5] [µM] | Structure (SMILES) | CC50 at 24 h [1] [µM] | selectivity index [6] |
| --- | --- | --- | --- | --- | --- | --- |
| > 20 | – | > 20 | > 20 | C/C=C/C(=O)NCc1ccc2c(c1)C(=O)CC(C)(C)N2 [Compound 14b, (E)-N-((2,2-dimethyl-4-oxo-1,2,3,4-tetrahydroquinolin-6-yl)methyl)but-2-enamide] | > 40 | – |
| > 20 | – | > 20 | > 20 | C/C=C(\C)C(=O)NCc1ccc2c(c1)C(=O)CC(C)(C)N2 [Compound 14c, (E)-N-((2,2-dimethyl-4-oxo-1,2,3,4-tetrahydroquinolin-6-yl)methyl)-2-methylbut-2-enamide] | > 40 | – |
| > 20 | – | > 20 | > 20 | CC(C)=CC(=O)NCc1ccc2c(c1)C(=O)CC(C)(C)N2 [Compound 14d, N-((2,2-dimethyl-4-oxo-1,2,3,4-tetrahydroquinolin-6-yl)methyl)-3-methylbut-2-enamide] | > 40 | – |
| – | – | > 20 | 10 to 20 | CC1(C)CC(=O)c2cc(CNC(=O)C/C=C/c3ccccc3)ccc2N1 [Compound 14e, (E)-N-((2,2-dimethyl-4-oxo-1,2,3,4-tetrahydroquinolin-6-yl)methyl)-4-phenylbut-3-enamide] | > 40 | – |
| > 20 | – | > 20 | > 20 | CC1(C)CC(=O)c2cc(CNC(=O)/C=C/c3cccs3)ccc2N1 [Compound 14f, (E)-N-((2,2-dimethyl-4-oxo-1,2,3,4-tetrahydroquinolin-6-yl)methyl)-3-(thiophen-2-yl)acrylamide] | > 40 | – |
| > 20 | – | > 20 | > 20 | C/C=C(\CO)C(=O)NCc1ccc2c(c1)C(=O)CC(C)(C)N2 [Compound 14g, (E)-N-((2,2-dimethyl-4-oxo-1,2,3,4-tetrahydroquinolin-6-yl)methyl)-2-(hydroxymethyl)but-2-enamide] | – | – |
